Compound activity (PubChem BioAssay)
SENP8 block-1: blocks human SENP8 cleavage of Nedd8 substrate. Q96LD8. recombinant SENP8, Nedd8 substrate fluorescence. inhibition, % at 20 µM. 360,000 tested, 0.64% active. AID 602440; in the data active = inhibition mostly above about 40%, no sharp cut-off; inactive = mostly below about 27%
Target sequence (Q96LD8 whole entry, looked up): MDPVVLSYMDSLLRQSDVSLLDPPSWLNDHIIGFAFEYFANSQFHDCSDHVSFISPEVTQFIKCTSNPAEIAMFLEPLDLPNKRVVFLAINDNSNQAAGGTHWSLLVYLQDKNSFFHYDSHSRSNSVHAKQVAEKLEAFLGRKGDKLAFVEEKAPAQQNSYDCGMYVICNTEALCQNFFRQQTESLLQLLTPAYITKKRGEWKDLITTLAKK
SENP6 inh: SENP6 protease inhibition; Q9GZR1; Recombinant SENP6 catalytic domain, aminoluciferin luminescence; inhibition, % at 10 µM; 330,000 tested, 1.8% active; AID 2599;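 active = inhibition above about 50% at the single tested dose, limit read from the data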;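 also: plate controls were DMSO wells with enzyme for no effect and DMSO wells lacking enzyme for full effect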
Platelet DG rel: platelet dense granule release activity; inhibition, %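 (compounds screened at 7.5 µM in platelet-rich plasma)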; human platelet-rich plasma, SFLLRN dense granule ATP release, luminescence; 300,000 tested, 0.22% active;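 active = mean replicate score, as percent of positive control, at or above 50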
SENP1 FRET inh: blocks the human SENP1 SUMO protease catalytic domain; recombinant SENP1 catalytic domain, CyPet-SUMO1-YPet FRET cleavage; inhibition, % at 10 µM; 360,000 tested, 0.21% active; AID 624204;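 active = inhibition at least 30% at 10 µM, raw YFP signal under a set limit, fluorescence ratio 0.5 to 1.5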;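 also: 0% = enzyme with DMSO and 100% = no enzyme wells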
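system = hSENP1 catalytic domain, recombinant | reagent = SFCypet-SUMO1-SFYpet substrate at 25 nM | doses = one dose per compound, 10 µM, 0.5% DMSO | incubation = enzyme reaction for 50 min at room temperature, dark | measured by = FRET, CFP and YFP emission | controls = no-enzyme low, enzyme-DMSO high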
SENP7 block: SENP7 protease inhibition; recombinant SENP7, Z-RLRGG-aminoluciferin luminescence, 40 min; inhibition, % at 5 µM; 330,000 tested, 1.5% active; Q9BQF6;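 active = inhibition above about 50% at the single test dose, limit read from the data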;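 also: plate controls were DMSO with enzyme for no effect and no enzyme buffer wells for full effect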
Target sequence (Q9BQF6 706-1050 limits assumed): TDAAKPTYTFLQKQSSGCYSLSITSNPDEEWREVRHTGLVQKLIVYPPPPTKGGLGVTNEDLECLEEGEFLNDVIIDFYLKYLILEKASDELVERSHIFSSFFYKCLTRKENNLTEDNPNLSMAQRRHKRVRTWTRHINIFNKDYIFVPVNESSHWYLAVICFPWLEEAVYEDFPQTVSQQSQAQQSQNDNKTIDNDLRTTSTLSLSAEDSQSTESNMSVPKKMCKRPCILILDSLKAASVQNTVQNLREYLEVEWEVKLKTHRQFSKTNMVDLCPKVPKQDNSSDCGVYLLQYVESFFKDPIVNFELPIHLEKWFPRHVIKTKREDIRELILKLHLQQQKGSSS
SENP8 block-2: SENP8 protease inhibition; inhibition, % at 10 µM; 330,000 tested, 1.2% active; purified SENP8, Z-RLRGG-aminoluciferin cleavage, luminescence; in the data active = inhibition above about 50%
SENP8 confirm: confirmation of human SENP8 protease inhibitors; 6,200 tested, 40% active; shares compounds with SENP7 block; inhibition, % at 12.5 µM; Recombinant SENP8, Z-RLRGG-aminoluciferin luminescence, 60 min;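 active = mean inhibition across replicates above about 50%, limit read from the data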
SENP6 confirm: confirmation of human SENP6 protease inhibitors; shares compounds with SENP7 block; recombinant SENP6, Z-RLRGG-aminoluciferin luminescence; inhibition, % at 12.5 µM; 6,200 tested, 58% active; AID 488915
SENP7 confirm: human SENP7 inhibition, confirmed | shares compounds with SENP7 block | recombinant SENP7, Z-RLRGG-aminoluciferin luminescence, 40 min | inhibition, % at 12.5 µM | 6,200 tested, 69% active
Casp3 select: inhibits human caspase-3 in SENP selectivity test; shares compounds with SENP7 block; purified caspase-3, Z-DEVD-aminoluciferin luminescence, 60 min; inhibition, % at 12.5 µM; 6,200 tested, 60% active;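 active = mean inhibition above about 50%, limit read from the data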;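 also: plate controls were enzyme with DMSO for no effect and wells without caspase-3 for full effect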
Luc interf: interferes with luciferase luminescence in SENP counter-screen. shares compounds with SENP7 block. 6,200 tested, 39% active. Pre-incubated SENP8/Z-RLRGG-aminoluciferin, luciferase luminescence interference. inhibition, % at 12.5 µM. AID 488919;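 active = mean inhibition above about 50% when retested at one dose, limit read from the data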;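 also: plate controls were DMSO wells with completed reaction for no effect and substrate without enzyme for full effect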
* marks the source's active call; other numbers are inactive results; / = not tested or not shown; ! = a repeat was not active. Shown are actives, neighbours in structure and some others; about 2.6% of the full set was active somewhere.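 The calls were made as follows, unless noted: active = mean inhibition above about 50% in the one-dose retest (limit read from the data); inactive = the rest.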

SMILES | SENP8 block-1 | SENP6 inh | Platelet DG rel | SENP1 FRET inh | SENP7 block | SENP8 block-2 | SENP8 confirm | SENP6 confirm | SENP7 confirm | Casp3 select | Luc interf
O=C(O)c1ccc(C(=O)Nc2cccc3ccccc23)c(C(=O)O)c1 | -311.3 | 67.0* | 2.6 | -6.4 | 57.2* | 33.2 | -3.4 | 4.7 | -1.8 | 7.0 | 8.4
COc1cc(C(=O)O/N=C(\N)c2ccccn2)cc(OC)c1OC | 3.5 | -3.5 | 3.1 | 1.7 | 2.4 | 7.1 | / | / | / | / | /
O=C(CCCc1nc(-c2ccccc2)no1)NC1CCCCC1 | 3.2 | -11.6 | -1.4 | -1.1 | -2.1 | 2.8 | / | / | / | / | /
CCCc1noc(-c2ccc(-c3ccccc3)cc2)n1 | 16.3 | 40.9 | 5.8 | 0.6 | 67.9* | 50.1* | 25.9 | 40.1 | 55.1* | 50.4* | 30.0
Cc1ccc(N=Cc2c(C)[nH]n(-c3nc4ccccc4[nH]3)c2=O)cc1 | 13.8 | 93.9* | 45.3 | -17.4 | 95.0* | 86.2* | 87.8* | 54.9* | 93.6* | 95.2* | 90.5*
COc1ccc(Cl)cc1Nc1nnc(-c2ccncc2)s1 | -291.9 | 75.6* | / | -5.4 | 95.0* | 50.8* | -14.0 | 8.9 | -4.0 | 1.3 | -6.3
Cc1nn(-c2ccccc2)c(C)c1/C=N/Nc1nc2ccccc2[nH]1 | -293.6 | 38.8 | 40.3 | -7.4 | 74.6* | 74.1* | 84.3* | 83.7* | 94.0* | 74.0* | 83.2*
N#Cc1cccc(NC(=O)c2cncn2-c2ccccc2)c1 | 0.6 | -1.5 | -44.2 | -0.3 | -8.4 | -7.0 | / | / | / | / | /
Cc1ccc(C(=O)Nc2cccc(-c3ccc(N4CCOCC4)nn3)c2)cc1[N+](=O)[O-] | -6.3 | 66.9* | 12.6 | 0.1 | 62.9* | 50.4* | -6.0 | -4.1 | -4.1 | 7.4 | 5.7
CCOC(=O)CC1(NC(=O)C2CCC(=O)N(Cc3ccccc3F)C2)CCCCC1 (stereo not drawn) | 0.3 | -22.8 | -7.4 | 2.8 | -17.1 | -3.2 | / | / | / | / | /
CN(CC(=O)Nc1ccc(F)cc1)C(=O)c1ccc(OCc2ccccc2)cc1 | 1.1 | -8.5 | / | 3.0 | -10.7 | -10.6 | / | / | / | / | /
COc1ccc(C(=O)Nc2ccc(Cl)c(Cl)c2)c(OC)n1 | 8.7 | 11.7 | -3.5 | 2.0 | 51.3* | -5.5 | 17.8 | 14.0 | 25.3 | 33.8 | 14.1
O=C(C=Cc1ccccc1)CC(c1ccccc1)N1CCOCC1 (stereo not drawn) | 8.4 | / | / | 0.9 | / | / | / | / | / | / | /
CC(=O)N1CCC(C(=O)Nc2cc(S(=O)(=O)N3CCCCC3)ccc2C)CC1 | 16.6 | / | / | 3.7 | / | / | / | / | / | / | /
COc1ccc(NC(=O)Nc2ccc(OC)cc2)cc1 | 20.0 | -18.2 | 10.1 | 1.4 | 14.5 | -3.9 | / | / | / | / | /
COc1ccc(C(=O)Nc2ccccc2C(N)=O)cc1 | -23.2 | 64.6* | 4.7 | 2.2 | 36.8 | 5.3 | 22.3 | 19.3 | 68.3* | 65.3* | 53.1*
Cc1ccnc(NS(=O)(=O)c2ccc(NC(=O)C(C)(C)C)cc2)n1 | 5.8 | 88.6* | 0.4 | 2.1 | -2.4 | 4.3 | 12.3 | 10.9 | -3.0 | 1.2 | 2.9
COc1ccc(Nc2ncnc3c2oc2ccccc23)cc1 | -119.7 | 12.0 | -11.0 | 2.4 | 15.9 | 4.2 | / | / | / | / | /
Cc1ccc(Cn2ccnc2C(=O)Nc2ccccc2)cc1 | 4.0 | 78.8* | 13.2 | 1.6 | 72.8* | 50.7* | 4.4 | -0.2 | 46.6 | 8.8 | 22.2
NC(=O)CC(NC(=O)Cc1cccc2ccccc12)c1ccc(N2CCC(N3CCCC3)CC2)c([N+](=O)[O-])c1 (stereo not drawn) | 3.3 | 2.2 | -0.4 | -0.6 | 0.4 | -2.0 | / | / | / | / | /
